ChEMBL document CHEMBL4732044, “Discovery of a promising agent IQZ23 for the treatment of obesity and related metabolic disorders” (Eur J Med Chem, 2020)
Active and inactive are the calls of the source. The calls are words filed in the database; no cut-off is given here.

Tests used:
Mus musculus = test: Antiobesity activity in high fat diet-induced obese C57BL/6J mouse model assessed as decrease in body weight at 50 mg/kg, ip administered for every other days for 5 weeks; type: functional; design: scale not given: the % may be the effect or the level left
3T3-L1 [1] = test: Inhibition of mouse 3T3-L1 cells adipocyte differentiation assessed as reduction in adipogenic cocktail-induced PPARgamma mRNA expression at 1 mM after 24 hrs by RT-qPCR analysis; type: functional, cell-based
In short: (§1)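 Confluent 3T3-L1 preadipocytes received differentiation cocktail (0.5 mM IBMX, 100 ng/mL dexamethasone, 2 µg/mL insulin) with compound (0.01–1 µM; metformin 1 mM) for 24 h. mRNA was measured by SYBR Green RT-qPCR (30 cycles), normalized to β-actin, with the differentiated control set to 1. N = 4 independent experiments.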

3T3-L1 [2] = test: Inhibition of mouse 3T3-L1 cells adipocyte differentiation assessed as reduction in adipogenic cocktail-induced PPARgamma protein expression after 24 hrs by Western blot analysis; type: functional, cell-based
In short: (§2)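 3T3-L1 preadipocytes were exposed to adipogenic cocktail with compound (0.3 or 1 µM) and harvested on day 1. Lysates were resolved by SDS-PAGE, immunoblotted (primary antibody overnight at 4 °C, HRP secondary) and quantified by densitometry normalized to actin.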

C2C12 [3] = test: Activation of AMPK pathway in mouse C2C12 cells assessed as increase in glucose uptake at 1 mM after 6 hrs by 2-NBDG/Hoechst 33342 staining based Confocal microscopic method; type: cell-based; conditions: filed as activator
In short: (§3)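 C2C12 myoblasts kept in DMEM with 10% FBS and 1% penicillin/streptomycin at 37 °C under 5% CO2.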

3T3-L1 [4] = test: Inhibition of mouse 3T3-L1 cells adipocyte differentiation assessed as reduction in adipogenic cocktail-induced SREBP-1c protein expression after 24 hrs by Western blot analysis; type: functional, cell-based; in short: as §2
3T3-L1 [5] = test: Inhibition of mouse 3T3-L1 cells adipocyte differentiation assessed as reduction in adipogenic cocktail-induced C/EBPdelta mRNA expression at 1 mM after 24 hrs by RT-qPCR analysis; type: functional, cell-based; in short: as §1
3T3-L1 [6] = test: Lipid lowering activity in mouse 3T3-L1 cells assessed as reduction in adipogenic cocktail-induced triglyceride levels […] incubated for 6 days by GPO-POD assay relative to control; type: functional; design: scale not given: the % may be the effect or the level left; conditions: time 6 day
3T3-L1 [7] = test: Inhibition of mouse 3T3-L1 cells adipocyte differentiation assessed as reduction in adipogenic cocktail-induced FAS protein expression after 6 days by Western blot analysis; type: functional, cell-based; conditions: time 6.0 day
In short: (§4)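 3T3-L1 preadipocytes were differentiated with cocktail for 3 days, then insulin medium for 3 days, with compound (0.3 or 1 µM) present throughout. Cells were harvested on day 6 and proteins measured by Western blot, with densitometry normalized to actin.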

3T3-L1 [8] = test: Inhibition of mouse 3T3-L1 cells adipocyte differentiation assessed as reduction in adipogenic cocktail-induced C/EBPalpha mRNA expression at 1 mM after 24 hrs by RT-qPCR analysis; type: functional, cell-based; in short: as §1
C2C12 [9] = test: Activation of AMPK pathway in mouse C2C12 cells assessed as increase in glucose uptake at 1 mM after 6 hrs in presence of insulin by 2-NBDG/Hoechst 33342 staining based Confocal microscopic method; type: cell-based; conditions: filed as activator; in short: as §3
3T3-L1 [10] = test: Inhibition of mouse 3T3-L1 cells adipocyte differentiation assessed as reduction in adipogenic cocktail-induced ACC protein expression after 6 days by Western blot analysis; type: functional, cell-based; conditions: time 6.0 day; in short: as §4
3T3-L1 [11] = test: Inhibition of mouse 3T3-L1 cells adipocyte differentiation assessed as reduction in adipogenic cocktail-induced C/EBPalpha protein expression after 24 hrs by Western blot analysis; type: functional, cell-based; in short: as §2
3T3-L1 [12] = test: Activation of AMPK pathway in adipogenic cocktail-induced mouse 3T3-L1 cells assessed as increase in phosphorylation AMPKalpha at Thr172 residue after 24 hrs by Western blot analysis; type: cell-based; conditions: filed as activator
In short: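 Confluent 3T3-L1 pre-adipocytes exposed to adipogenic cocktail for 24 h with or without compound (0, 0.01, 0.1, 1 µM); DMSO vehicle. Lysates analysed by SDS-PAGE/Western blot for pAMPKα (Thr-172), normalized to actin, Ctrl set as 1. N = 4 independent experiments.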

3T3-L1 [13] = test: Inhibition of mouse 3T3-L1 cells adipocyte differentiation assessed as reduction in adipogenic cocktail-induced SCD1 protein expression after 6 days by Western blot analysis; type: functional, cell-based; conditions: time 6.0 day; in short: as §4
3T3-L1 [14] = test: Inhibition of mouse 3T3-L1 cells adipocyte differentiation assessed as reduction in adipogenic cocktail-induced C/EBPbeta mRNA expression at 1 mM after 24 hrs by RT-qPCR analysis; type: functional, cell-based; in short: as §1

Row | Compound | Activity (Mus musculus) | inhibition (3T3-L1 [1]) | inhibition (3T3-L1 [2]) | Activity (C2C12 [3]) | inhibition (3T3-L1 [4]) | inhibition (3T3-L1 [5]) | Activity (3T3-L1 [6]) | inhibition (3T3-L1 [7]) | inhibition (3T3-L1 [8]) | Activity (C2C12 [9]) | inhibition (3T3-L1 [10]) | inhibition (3T3-L1 [11]) | Activity (3T3-L1 [12]) | inhibition (3T3-L1 [13]) | inhibition (3T3-L1 [14])
1 | O=Cc1c(-c2nc3ccccc3c(=O)[nH]2)[nH]c2ccccc12 | 14.6% | – | – | – | – | – | – | – | – | – | – | – | – | – | –
2 | CN(C)C(=N)NC(=N)N [METFORMIN] | – | Active | Active | Active | Active | Active | 60.3% | Active | Active | Active | Active | Active | Active | Active | Active
